ChEMBL document CHEMBL1127345, “Synthesis, binding properties, and 18F labeling of fluorocarazolol, a high-affinity beta-adrenergic receptor antagonist” (J Med Chem, 1994)

How the values were obtained:
Mus musculus [1] = test: The in vivo tissue distribution of mouse bone with Propranolol administration after 60 min, value was fractional dose per fractional body weight of the organ; format: ADME, organism-based, Bone element; conditions: 1 h
How it was run: (§1)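 Male CF-1 mice (25–30 g), anesthetised with 2 mg sodium pentobarbital ip 30 min before tracer. Where blocked, propranolol iv via tail vein (0.1 mL of […]; […]) about 30 min before tracer. Tracer given by tail vein, 0.1 mL at 1–2 mCi/mL. Mice killed by cervical dislocation at set times, organs weighed and counted. %ID/g × body weight/100 gives unitless uptake. Heart, brain, blood, lung, kidney, liver and bone n=5; average ± SD.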

Mus musculus [2] = test: The in vivo tissue distribution of mouse bone with Propranolol preadministration in 60 min, value was fractional dose per fractional body weight of the organ; format: ADME, organism-based, Bone element; conditions: 1 h; how it was run: as §1
Mus musculus [3] = test: The in vivo tissue distribution of mouse heart with Propranolol preadministration in 10 min, value was fractional dose per fractional body weight of the organ; format: ADME, organism-based; how it was run: as §1
Mus musculus [4] = test: The in vivo tissue distribution of mouse heart with Propranolol preadministration in 180 min, value was fractional dose per fractional body weight of the organ; format: ADME, organism-based; conditions: 3 h
How it was run: (§2)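 Male CF-1 mice (25–30 g), given 2 mg sodium pentobarbital ip 30 min before tracer. Blocked groups received propranolol iv by tail vein, 0.1 mL of 1 mg/mL. About 30 min later, 0.1 mL of [18F]tracer (1–2 mCi/mL) was injected by tail vein. Mice were killed by cervical dislocation at set times, and organs were weighed and counted. Uptake is %ID/g × body weight/100, average ± SD; n=5 for heart, brain, blood, lung, kidney, liver and bone.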

Mus musculus [5] = test: The in vivo tissue distribution of mouse kidney with Propranolol administration after 10 min, value was fractional dose per fractional body weight of the organ; format: ADME, organism-based; how it was run: as §2
Mus musculus [6] = test: The in vivo tissue distribution of mouse kidney with Propranolol administration after 120 min, value was fractional dose per fractional body weight of the organ; format: ADME, organism-based; conditions: 2 h; how it was run: as §1
Mus musculus [7] = test: The in vivo tissue distribution of mouse kidney with Propranolol administration after 40 min, value was fractional dose per fractional body weight of the organ; format: ADME, organism-based; how it was run: as §2
Mus musculus [8] = test: The in vivo tissue distribution of mouse heart with Propranolol administration after 20 min, value was fractional dose per fractional body weight of the organ; format: ADME, organism-based; how it was run: as §1
Mus musculus [9] = test: The in vivo tissue distribution of mouse blood with Propranolol administration after 10 min, value was fractional dose per fractional body weight of the organ; format: ADME, organism-based; how it was run: as §1
Mus musculus [10] = test: The in vivo tissue distribution of mouse blood with Propranolol administration after 120 min, value was fractional dose per fractional body weight of the organ; format: ADME, organism-based; conditions: 2 h; how it was run: as §2
Mus musculus [11] = test: The in vivo tissue distribution of mouse brain with Propranolol administration after 40 min, value was fractional dose per fractional body weight of the organ; format: ADME, organism-based; how it was run: as §1
Mus musculus [12] = test: The in vivo tissue distribution of mouse brain with Propranolol administration after 60 min, value was fractional dose per fractional body weight of the organ; format: ADME, organism-based; conditions: 1 h; how it was run: as §1
Mus musculus [13] = test: The in vivo tissue distribution of mouse brain with Propranolol preadministration in 90 min, value was fractional dose per fractional body weight of the organ; format: ADME, organism-based; conditions: 1.5 h; how it was run: as §1
Mus musculus [14] = test: The in vivo tissue distribution of mouse heart with Propranolol administration after 120 min, value was fractional dose per fractional body weight of the organ; format: ADME, organism-based; conditions: 2 h; how it was run: as §2
Mus musculus [15] = test: The in vivo tissue distribution of mouse heart with Propranolol administration after 180 min, value was fractional dose per fractional body weight of the organ; format: ADME, organism-based; conditions: 3 h; how it was run: as §2
Mus musculus [16] = test: The in vivo tissue distribution of mouse liver with Propranolol administration after 90 min, value was fractional dose per fractional body weight of the organ; format: ADME, organism-based; conditions: 1.5 h; how it was run: as §2
Mus musculus [17] = test: The in vivo tissue distribution of mouse lung with Propranolol administration after 180 min, value was fractional dose per fractional body weight of the organ; format: ADME, organism-based; conditions: 3 h; how it was run: as §1
Mus musculus [18] = test: The in vivo tissue distribution of mouse lung with Propranolol administration after 20 min, value was fractional dose per fractional body weight of the organ; format: ADME, organism-based; how it was run: as §2
Mus musculus [19] = test: The in vivo tissue distribution of mouse lung with Propranolol administration after 60 min, value was fractional dose per fractional body weight of the organ; format: ADME, organism-based; conditions: 1 h; how it was run: as §1
Mus musculus [20] = test: The in vivo tissue distribution of mouse liver with Propranolol administration after 40 min, value was fractional dose per fractional body weight of the organ; format: ADME, organism-based; how it was run: as §2
Mus musculus [21] = test: The in vivo tissue distribution of mouse liver with Propranolol administration after 120 min, value was fractional dose per fractional body weight of the organ; format: ADME, organism-based; conditions: 2 h; how it was run: as §1
Mus musculus [22] = test: The in vivo tissue distribution of mouse liver with Propranolol administration after 60 min, value was fractional dose per fractional body weight of the organ; format: ADME, organism-based; conditions: 1 h
How it was run: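 Male CF-1 mice (25–30 g) anaesthetised with 2 mg sodium pentobarbital ip; blocked group given 0.1 mL of […] propranolol iv via tail vein (200 μg, 6.6 mg/kg), tracer 30 min later. 0.1 mL of 1–2 mCi/mL [18F]-labelled enantiomer iv via tail vein; killed by cervical dislocation, organs weighed and counted against weighed standards. %ID/g × body weight/100 gives unitless uptake; five mice per point (heart, blood, lung, kidney, liver, bone); mean ± SD.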

Mus musculus [23] = test: The in vivo tissue distribution of mouse lung without Propranolol preadministration in 10 min, value was fractional dose per fractional body weight of the organ
Mus musculus [24] = test: The in vivo tissue distribution of mouse lung without Propranolol preadministration in 90 min, value was fractional dose per fractional body weight of the organ; conditions: 1.5 h
Mus musculus [25] = test: The in vivo tissue distribution of mouse heart without Propranolol preadministration in 90 min, value was fractional dose per fractional body weight of the organ; conditions: 1.5 h
Mus musculus [26] = test: The in vivo tissue distribution of mouse brain without Propranolol preadministration in 10 min, value was fractional dose per fractional body weight of the organ
Mus musculus [27] = test: The in vivo tissue distribution of mouse brain without Propranolol preadministration in 20 min, value was fractional dose per fractional body weight of the organ
Mus musculus [28] = test: The in vivo tissue distribution of mouse blood without Propranolol preadministration in 20 min, value was fractional dose per fractional body weight of the organ
Mus musculus [29] = test: The in vivo tissue distribution of mouse blood without Propranolol preadministration in 40 min, value was fractional dose per fractional body weight of the organ
Mus musculus [30] = test: The in vivo tissue distribution of mouse liver without Propranolol preadministration in 60 min, value was fractional dose per fractional body weight of the organ; conditions: 1 h
Mus musculus [31] = test: The in vivo tissue distribution of mouse lung without Propranolol preadministration in 120 min, value was fractional dose per fractional body weight of the organ; conditions: 2 h
Mus musculus [32] = test: The in vivo tissue distribution of mouse blood without Propranolol preadministration in 60 min, value was fractional dose per fractional body weight of the organ; conditions: 1 h
Mus musculus [33] = test: The in vivo tissue distribution of mouse kidney without Propranolol preadministration in 90 min, value was fractional dose per fractional body weight of the organ; conditions: 1.5 h

Row | SMILES | Dose/organ (Mus musculus [1]) | Dose/organ (Mus musculus [2]) | Dose/organ (Mus musculus [3]) | Dose/organ (Mus musculus [4]) | Dose/organ (Mus musculus [5]) | Dose/organ (Mus musculus [6]) | Dose/organ (Mus musculus [7]) | Dose/organ (Mus musculus [8]) | Dose/organ (Mus musculus [9]) | Dose/organ (Mus musculus [10]) | Dose/organ (Mus musculus [11]) | Dose/organ (Mus musculus [12]) | Dose/organ (Mus musculus [13]) | Dose/organ (Mus musculus [14]) | Dose/organ (Mus musculus [15]) | Dose/organ (Mus musculus [16]) | Dose/organ (Mus musculus [17]) | Dose/organ (Mus musculus [18]) | Dose/organ (Mus musculus [19]) | Dose/organ (Mus musculus [20]) | also measured
1 | CC(C[18F])NC[C@H](O)COc1cccc2[nH]c3ccccc3c12 (stereo partly specified) | 1.1 | 0.72 | 1.1 | 0.4 | 4.18 | 0.38 | 1.64 | 0.63 | 0.39 | 0.13 | 0.64 | 0.25 | 0.8 | 0.15 | 0.15 | 1.39 | 0.72 | 3.26 | 1.1 | 1.66 | Dose/organ (Mus musculus [21]): 0.66; Dose/organ (Mus musculus [22]): 1.17; Dose/organ (Mus musculus [23]): 6.4; Dose/organ (Mus musculus [24]): 5.88; Dose/organ (Mus musculus [25]): 0.61; Dose/organ (Mus musculus [26]): 1.18; Dose/organ (Mus musculus [27]): 0.95; Dose/organ (Mus musculus [28]): 0.71; Dose/organ (Mus musculus [29]): 0.69; Dose/organ (Mus musculus [30]): 1.32; Dose/organ (Mus musculus [31]): 4.82; Dose/organ (Mus musculus [32]): 0.6; Dose/organ (Mus musculus [33]): 1.33
2 | CC(C[18F])NC[C@@H](O)COc1cccc2[nH]c3ccccc3c12 (stereo partly specified) | 1.15 | 1.08 | 0.93 | 0.14 | 5.1 | 0.63 | 2.7 | 0.85 | 0.92 | 0.3 | 0.9 | 0.62 | 0.35 | 0.27 | 0.1 | 1.17 | 0.26 | 3.87 | 1.23 | 2.11 | Dose/organ (Mus musculus [21]): 0.94; Dose/organ (Mus musculus [22]): 1.61; Dose/organ (Mus musculus [23]): 8.13; Dose/organ (Mus musculus [24]): 1.55; Dose/organ (Mus musculus [25]): 0.46; Dose/organ (Mus musculus [26]): 0.82; Dose/organ (Mus musculus [27]): 0.66; Dose/organ (Mus musculus [28]): 0.75; Dose/organ (Mus musculus [29]): 0.63; Dose/organ (Mus musculus [30]): 2.56; Dose/organ (Mus musculus [31]): 1.29; Dose/organ (Mus musculus [32]): 0.42; Dose/organ (Mus musculus [33]): 1.5
